Results: ChEMBL document CHEMBL1123895, “Synthesis and anti-HIV activity of various 2'- and 3'-substituted 2',3'-dideoxyadenosines: a structure-activity analysis” (1987)

How the values were obtained:
[1] = Selectivity ratio CD50 to ED50; format: functional
In short: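 Ratio of CD50 to ED50. CD50 is from uninfected MT-4 cells and ED50 from MT-4 cells infected with HIV at 10 CCID50 per well. Both are read after 5 days with compound by trypan blue viable cell counting in a blood cell counting chamber.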

MT4 [2] = test: Cytotoxicity was determined as the dose required to reduce the viability of uninfected MT-4 cells by 50%; format: functional; conditions: Homo sapiens, read-out: CD50 (the source's name)
In short: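 Mock-infected MT-4 cells incubated 5 days with a range of compound concentrations. Viable cells counted in a blood cell counting chamber after trypan blue staining.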

MT4 [3] = test: (§1) Anti-HIV activity was determined as dose required to protect 50% of the HIV-infected MT-4 cells against destruction; format: functional, Homo sapiens; conditions: read-out: ED50 (the source's name)
In short: (§2)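 MT-4 cells infected with HIV at 10 CCID50 per well, incubated 5 days with a range of compound concentrations. Viable cells counted in a blood cell counting chamber after trypan blue staining.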

MT4 [4] = test: as §1; format: functional; conditions: Homo sapiens, read-out: ED50 (the source's name); in short: as §2

Compound	Ratio [1]	CC50 (MT4 [2]) [µM]	EC50 (MT4 [3]; Homo sapiens, MT4) [µM]	EC50 (MT4 [4]) [µM]	EC50 (MT4 [3]) [µM]
Cc1cn([C@H]2C[C@H](N=[N+]=[N-])[C@@H](CO)O2)c(=O)[nH]c1=O [ZIDOVUDINE]	666	4	0.006	–	–
[N-]=[N+]=N[C@H]1C[C@@H](CO)O[C@H]1n1cnc2c(N)ncnc21	11.4	625	55	–	–
Nc1ncnc2c1ncn2[C@H]1C[C@H](F)[C@@H](CO)O1 (stereo in doubt; 12) [listing 1 of 2 here]	11.1	–	–	–	–
[N-]=[N+]=N[C@@H]1C[C@@H](CO)O[C@H]1n1cnc2c(N)ncnc21	> 2.9	> 625	–	215	–
Nc1ncnc2c1ncn2[C@H]1C[C@H](F)[C@@H](CO)O1 (stereo in doubt; 13) [listing 1 of 2 here]	–	> 625	–	–	221
Nc1ncnc2c1ncn2[C@H]1C=C[C@@H](CO)O1	< 1.2	34	> 25	–	–
Nc1ncnc2c1ncn2[C@@H]1O[C@H](CO)C[C@@H]1F [LODENOSINE]	> 18	> 625	35	–	–
Nc1ncnc2c1ncn2[C@H]1CC[C@@H](CO)O1	148	889	6.2	–	–
Nc1ncnc2c1ncn2[C@@H]1O[C@H](CO)C[C@H]1F	–	> 625	–	> 625	–
Nc1ncnc2c1ncn2[C@H]1C[C@H](F)[C@@H](CO)O1 (stereo in doubt; 13) [listing 2 of 2 here]	> 2.8	–	–	–	–
Nc1ncnc2c1ncn2[C@H]1C[C@H](F)[C@@H](CO)O1 (stereo in doubt; 12) [listing 2 of 2 here]	–	–	–	–	50
